According to ChEMBL document CHEMBL1145988, “A conformationally locked analogue of the anti-HIV agent stavudine. An important correlation between pseudorotation and maximum amplitude” (J Med Chem, 2003):

Key:
CCRF-CEM [1] = assay: Cytostatic concentration required to inhibit Human T-Lymphocyte (CEM) cells proliferation caused by HIV-1 (IIIB); type: functional
How it was run: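 CEM cell proliferation measured; value is concentration inhibiting proliferation by 50%.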

CCRF-CEM [2] = assay: Effective concentration required to protect Human T-Lymphocyte (CEM) cells against cytopathogenicity of HIV-2 (ROD); type: functional, cell-based
How it was run: (§1)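 CEM cells at 4.5×10^5 cells/mL infected with 100 CCID50/mL of HIV-1 or HIV-2, then mixed 1:1 with compound dilutions (final 200, 40, 8, 0.32, 0.062 μg/mL) and held at 37 °C. Syncytia counted microscopically after 4–5 days. EC50 is the concentration preventing syncytium formation by 50%.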

[3] = Effective concentration required to inhibit P24 antigen production in PHA-PBM cells exposed to HIV-1 LAI; type: functional, cell-based; conditions: Homo sapiens, PBMC
How it was run: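 PHA-stimulated PBM cells at 1×10^6/mL exposed to 50 TCID50 HIV-1 LAI with 10-fold serial drug dilutions, triplicate. p24 antigen measured by radioimmunoassay after 7 days of culture. EC50 set against p24 in drug-free controls.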

CCRF-CEM [4] = assay: Effective concentration required to protect activity Human CEM/TK- cells against cytopathogenicity of HIV virus; type: functional, cell-based
CCRF-CEM [5] = assay: Effective concentration required to protect Human T-Lymphocyte (CEM) cells against cytopathogenicity of HIV-1 (IIIB); type: functional, cell-based; how it was run: as §1
MT2 = assay: Effective concentration required to protect MT-2 cells against cytopathogenicity of HIV-1 LAI; type: functional, cell-based; conditions: Homo sapiens
How it was run: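 MT-2 cells (2×10^3) challenged with 100 TCID50 HIV-1 LAI and cultured with compound. MTT read-out on day 7 gives EC50 for 50% protection; run in duplicate.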

MT4 = assay: Effective concentration required to protect MT-4 cells against cytopathogenicity of HIV-1 LAI; type: functional, cell-based; conditions: Homo sapiens
How it was run: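 MT-4 cells (3×10^4) exposed to 100 TCID50 HIV-1 LAI and cultured with compound. Viability read by MTT assay on day 5. EC50 taken as 50% protection against cytopathogenicity; duplicate assays.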

[6] = biological target: Human immunodeficiency virus type 1 reverse transcriptase (Human immunodeficiency virus 1, UniProt Q72547); assay: Inhibitory concentration required against Reverse transcriptase (RT)
How it was run: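 Wild-type HIV-1 RT (1.0 μg) extends -47 primer annealed to single-stranded M13mp18 DNA. Run 30 min at 37 °C, then TCA-precipitated, filtered, scintillation counted; duplicate.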

With Cc1cn([C@H]2C=C[C@]3(CO)C[C@H]23)c(=O)[nH]c1=O as the molecule, how does the CC50 (CCRF-CEM [1]) read?
Its CC50 is > 250000 nM.

And the EC50 (CCRF-CEM [2])?
Its EC50 is 1450 nM.

What about the EC50 [3] of the same molecule?
Its EC50 is 60 nM.

What about the EC50 (CCRF-CEM [4]) of the same molecule?
Its EC50 is > 250000 nM.

What about the EC50 (CCRF-CEM [5]) of the same molecule?
The EC50 was 960 nM.

What about the EC50 (MT2) of the same molecule?
Its EC50 is 6100 nM.

And the EC50 (MT4)?
Its EC50 is 6900 nM.

For Cc1cn([C@H]2C=C[C@@H](COP(=O)(O)OP(=O)(O)OP(=O)(O)O)O2)c(=O)[nH]c1=O, which IC50 [6] is on record?
The IC50 was 80 nM.

For Cc1cn([C@H]2C=C[C@@H](CO)O2)c(=O)[nH]c1=O [STAVUDINE], which CC50 (CCRF-CEM [1]) is on record?
The CC50 was 93000 nM.

And the EC50 (CCRF-CEM [2])?
Its EC50 is 400 nM.

What about the EC50 [3] of the same molecule?
Its EC50 is 40 nM.

What about the EC50 (CCRF-CEM [4]) of the same molecule?
The EC50 was 27000 nM.

And the EC50 (CCRF-CEM [5])?
The EC50 was 210 nM.

And the EC50 (MT2)?
Its EC50 is 1800 nM.

What about the EC50 (MT4) of the same molecule?
Its EC50 is 710 nM.

For Cc1cn([C@H]2C=C[C@]3(COP(=O)(O)OP(=O)(O)OP(=O)(O)O)C[C@H]23)c(=O)[nH]c1=O, which IC50 [6] is on record?
The IC50 was 650 nM.

With Cc1cn([C@H]2C[C@H](N=[N+]=[N-])[C@@H](CO)O2)c(=O)[nH]c1=O [ZIDOVUDINE] as the molecule, how does the EC50 (MT2) read?
The EC50 was 30 nM.

What about the EC50 (MT4) of the same molecule?
The EC50 was 20 nM.
